Data published in ChEMBL document CHEMBL1629554, “Activity of the small modified amino acid alpha-hydroxy glycineamide on in vitro and in vivo human immunodeficiency virus type 1 capsid assembly and infectivity” (Antimicrob Agents Chemother, 2008).
Active and inactive are the calls of the source. The calls are words filed in the database; no cut-off is given here.

Tests used:
[1] = tested on: Human immunodeficiency virus 1; experiment: Antiviral activity against reverse transcriptase and protease inhibitor-resistant HIV-1 isolate HI97-59 harboring reverse transcriptase M184V, L210W, T215Y and protease L10I, L63T mutant gene infected in human PBMC; format: functional, organism-based; details: Human immunodeficiency virus 1, isolate HI97-59
How it was run: (§1)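 Clinical isolate stocks were grown in PBMC and titred by 10-fold serial dilution (TCID50). PBMC (600,000 cells/ml) were infected at 100 TCID50 and cultured with 1, 4, 16, 64 or 256 μM α-HGA, in duplicate, with untreated infected controls. Medium was changed on days 5–7. Supernatant p24 was measured by sandwich ELISA against a recombinant p24 standard up to day 14, and EC50 was derived.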

[2] = tested on: Human immunodeficiency virus 1; experiment: Antiviral activity against HIV-1 infected in human HeLa cells assessed as inhibition of viral p24 tubular assembly at 100 uM by TEM assay; format: functional, organism-based
How it was run: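 HeLa-tat cells (10⁵) seeded 1 day before, transfected (FuGENE6) with pC37M plasmid expressing p17-p24 fusion, 100 μM compound in culture medium. At 48–72 h posttransfection fixed in fresh 2.5% glutaraldehyde and intracellular tubular structures examined by TEM.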

FM3A = experiment: Cytotoxic activity against mouse FM3A cells at 1000 uM after 14 days by trypan blue assay; format: cell-based; details: 336 h
How it was run: (§2)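 PBMC (600,000 cells/ml) or cell lines (200,000 cells/ml) cultured 14 days with 25, 100, 250, 500 or 1,000 μM compound; viable and dead cells counted in a counting chamber after 0.4% trypan blue staining.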

[3] = tested on: Human immunodeficiency virus 1; experiment: Antiviral activity against HIV-1 SF-2 infected in human H9 cells assessed as appearance of irregular core viral particles at 10 uM by TEM assay (reference value: 1%); format: functional
[4] = tested on: Human immunodeficiency virus 1; experiment: Antiviral activity against HIV-1 SF-2 infected in human PBMC; format: functional, organism-based; details: Human immunodeficiency virus 1, SF-2
[5] = tested on: Human immunodeficiency virus 1; experiment: Antiviral activity against HIV-1 assessed as inhibition of viral p24 tubular protein assembly at 100 uM by TEM assay; format: functional, organism-based
[6] = tested on: Human immunodeficiency virus 1; experiment: Antiviral activity against HIV-1 assessed as inhibition of viral p24 tubular protein assembly by spectrophotometry; format: functional, organism-based
Vaccinia virus = experiment: Antiviral activity against Vaccinia virus infected in HEL cells; format: functional, organism-based; details: Orthopoxvirus vaccinia
Human alphaherpesvirus 2 = experiment: Antiviral activity against Herpes simplex virus type 2 infected in HEL cells; format: functional, organism-based; details: Human alphaherpesvirus 2, HEL
How it was run: (§3)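 Cell cultures grown to confluence in microtiter wells, inoculated with 100 TCID50 of virus; after 1 h adsorption, residual virus removed, then incubated with fivefold dilutions of test compound. Viral cytopathicity scored once complete in untreated infected control cultures.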

[7] = tested on: Human immunodeficiency virus 1; experiment: Antiviral activity against reverse transcriptase and protease inhibitor-resistant HIV-1 isolate HI96-88 harboring reverse transcriptase M41L, E44A, D67N, T69D, L210W, T215Y and protease L63P mutant gene infected in human PBMC; format: functional, organism-based; details: Human immunodeficiency virus 1, isolate HI96-88; how it was run: as §1
[8] = tested on: Human immunodeficiency virus 1; experiment: Antiviral activity against reverse transcriptase and protease inhibitor-resistant HIV-1 isolate HI98-80 harboring reverse transcriptase M41L, D67N, M184V, T215F, K219Q and protease M36I mutant gene infected in human PBMC; format: functional, organism-based; details: Human immunodeficiency virus 1, isolate HI98-80; how it was run: as §1
[9] = tested on: Human immunodeficiency virus 1; experiment: Antiviral activity against HIV-1 SF-2 infected in human H9 cells assessed as appearance of empty core viral particles at 10 uM by TEM assay (reference value: 0%); format: functional
CCRF-CEM = experiment: Cytotoxic activity against human CEM cells at 1000 uM after 14 days by trypan blue assay; format: cell-based; details: 336 h; how it was run: as §2
[10] = tested on: Human immunodeficiency virus 1; experiment: Antiviral activity against HIV-1 SF-2 infected in human H9 cells assessed as appearance of partially empty core viral particles at 10 uM by TEM assay (reference value: 13%); format: functional
HeLa = experiment: Cytotoxic activity against human HeLa cells at 1000 uM after 14 days by trypan blue assay; format: cell-based; details: 336 h; how it was run: as §2
L1210 = experiment: Cytotoxic activity against mouse L1210 cells at 1000 uM after 14 days by trypan blue assay; format: cell-based; details: l1210, 336 h; how it was run: as §2
[11] = tested on: Human immunodeficiency virus 1; experiment: Antiviral activity against reverse transcriptase and protease inhibitor-resistant HIV-1 isolate HI98-96 harboring reverse transcriptase D67N, T69N, K70R, A98G, M184V, T215F, K219Q and protease L63P, G73T, D60E, L90M mutant gene infected in human PBMC; format: functional, organism-based; details: Human immunodeficiency virus 1, isolate HI98-96; how it was run: as §1
[12] = tested on: Human immunodeficiency virus 1; experiment: Antiviral activity against reverse transcriptase and protease inhibitor-resistant HIV-1 isolate HI93-49 harboring reverse transcriptase L74V, V106I and protease […] mutant gene infected in human PBMC; format: functional, organism-based; details: Human immunodeficiency virus 1, isolate HI93-49; how it was run: as §1
[13] = Cytotoxic activity against human Molt4/C8 cells at 1000 uM after 14 days by trypan blue assay; format: cell-based; details: molt-4, 336 h; how it was run: as §2
[14] = tested on: Human immunodeficiency virus 1; experiment: Antiviral activity against HIV-1 3B infected in human PBMC; format: functional, organism-based; details: Human immunodeficiency virus 1, 3B
[15] = tested on: Human immunodeficiency virus 1; experiment: Antiviral activity against reverse transcriptase and protease inhibitor-resistant HIV-1 isolate HI90-79 harboring reverse transcriptase M230V and protease M36I, […], A71T, I93L mutant gene infected in human PBMC; format: functional, organism-based; details: Human immunodeficiency virus 1, isolate HI90-79; how it was run: as §1
[16] = tested on: Human immunodeficiency virus 1; experiment: Antiviral activity against HIV-1 SF-2 infected in human H9 cells assessed as appearance of parallel slice of dense core viral particles at 10 uM by TEM assay (reference value: 41%); format: functional
[17] = tested on: Human immunodeficiency virus 1; experiment: Antiviral activity against HIV-1 SF-2 infected in human H9 cells assessed as appearance of immature viral core morphology at 10 uM by TEM (reference value: 9%); format: functional
[18] = tested on: Human immunodeficiency virus 1; experiment: Antiviral activity against reverse transcriptase and protease inhibitor-resistant HIV-1 isolate HI98-9 harboring reverse transcriptase M41L, M184V, T215Y and protease L10I, L24I, L63P, V77I, V82T/S mutant gene infected in human PBMC; format: functional, organism-based; details: Human immunodeficiency virus 1, isolate HI98-9; how it was run: as §1
[19] = tested on: Human immunodeficiency virus 1; experiment: Antiviral activity against HIV-1 assessed as inhibition of viral p24 tubular protein assembly at 50 uM by TEM assay; format: functional, organism-based
[20] = tested on: Human immunodeficiency virus 1; experiment: Antiviral activity against HIV-1 SF-2 infected in human H9 cells assessed as appearance of tangential slice of dense core viral particles at 10 uM by TEM assay (reference value: 29%); format: functional
[21] = tested on: Human immunodeficiency virus 1; experiment: Antiviral activity against HIV-1 SF-2 infected in human H9 cells assessed as appearance of tubular core viral particles at 10 uM by TEM assay (reference value: 6%); format: functional
[22] = tested on: Vesicular stomatitis virus; experiment: Antiviral activity against Vesicular stomatitis virus infected in human HeLa cells; format: functional, organism-based
[23] = tested on: Human immunodeficiency virus 1; experiment: Antiviral activity against HIV-1 SF-2 infected in human H9 cells assessed as appearance of two separate core structured viral particles at 10 uM by TEM assay (reference value: 0%); format: functional
[24] = tested on: Human immunodeficiency virus 1; experiment: Antiviral activity against reverse transcriptase and protease inhibitor-resistant HIV-1 isolate HI99-58 harboring reverse transcriptase D67N, K70R, A98S, Y181C, K219Q and protease M36I, L63P, I93L mutant gene infected in human PBMC; format: functional, organism-based; details: Human immunodeficiency virus 1, isolate HI99-58; how it was run: as §1
[25] = tested on: Human immunodeficiency virus 1; experiment: Antiviral activity against reverse transcriptase and protease inhibitor-resistant HIV-1 isolate HI94-18 harboring reverse transcriptase M230S mutant gene infected in human PBMC; format: functional, organism-based; details: Human immunodeficiency virus 1, isolate HI94-18; how it was run: as §1
H9 = experiment: Cytotoxic activity against human H9 cells at 1000 uM after 14 days by trypan blue assay; format: cell-based; details: h9, 336 h; how it was run: as §2
[26] = tested on: Human immunodeficiency virus 1; experiment: Antiviral activity against reverse transcriptase and protease inhibitor-resistant HIV-1 isolate HI98-100 harboring reverse transcriptase M41L, A98G, M184V, L210W, T215Y and protease L10F,K20R, M36I, M46I, L63P, V82A mutant gene infected in human PBMC; format: functional, organism-based; details: Human immunodeficiency virus 1, isolate HI98-100; how it was run: as §1
[27] = tested on: Human immunodeficiency virus 1; experiment: Antiviral activity against HIV-1 pNL4-3 infected in human PBMC; format: functional, organism-based; details: Human immunodeficiency virus 1, pNL4-3
PBMC [28] = experiment: Effect on PHA-induced human PBMC cell proliferation at 2000 uM by beta scintillation counting; format: functional, cell-based
How it was run: (§4)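 PBMC (600,000 cells/ml) cultured 96 h in RPMI/10% FCS with PHA (2.5 μg/ml) and compound at 10–2,000 μM; [³H]thymidine (1 μCi/100,000 cells) added 8 h before end. Lysed cells harvested on nitrocellulose filters, cpm by β-scintillation counting. Untreated cells and cyclosporine (1 μg/ml) as controls.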

[29] = tested on: Human immunodeficiency virus 1; experiment: Antiviral activity against reverse transcriptase and protease inhibitor-resistant HIV-1 isolate HI95-10 harboring reverse transcriptase V179I and protease M36I, L63P mutant gene infected in human PBMC; format: functional, organism-based; details: Human immunodeficiency virus 1, isolate HI95-10; how it was run: as §1
PBMC [30] = experiment: Cytotoxic activity against human PBMC at 1000 uM after 14 days by trypan blue assay; format: cell-based; details: 336 h; how it was run: as §2
[31] = tested on: Human immunodeficiency virus 1; experiment: Antiviral activity against reverse transcriptase and protease inhibitor-resistant HIV-1 isolate HI93-124 harboring reverse transcriptase N67D, T69D, K70R, T215F, K219Q and protease […] mutant gene infected in human PBMC; format: functional, organism-based; details: Human immunodeficiency virus 1, isolate HI93-124; how it was run: as §1
[32] = tested on: Human immunodeficiency virus 1; experiment: Antiviral activity against HIV-1 assessed as inhibition of viral p24 tubular protein assembly at 100 uM by spectrophotometry; format: functional, organism-based
[33] = tested on: Human immunodeficiency virus 1; experiment: Antiviral activity against reverse transcriptase and protease inhibitor-resistant HIV-1 isolate HI98-82 harboring reverse transcriptase M184V and protease L10I, I47M, L63P, I93L mutant gene infected in human PBMC; format: functional, organism-based; details: Human immunodeficiency virus 1, isolate HI98-82; how it was run: as §1
Human respirovirus 3 = experiment: Antiviral activity against Parainfluenza virus 3 infected in african green monkey Vero cells; format: functional, organism-based; details: Human respirovirus 3, Vero; how it was run: as §3
PBMC [34] = experiment: Effect on PHA-induced human PBMC cell proliferation up to 400 uM by beta scintillation counting; format: functional, cell-based; how it was run: as §4
[35] = tested on: Human immunodeficiency virus 1; experiment: Antiviral activity against reverse transcriptase and protease inhibitor-resistant HIV-1 isolate HI96-90 harboring reverse transcriptase M41L, E44A, V118L, M184V, L210W, T215Y and protease L10I, L63P mutant gene infected in human PBMC; format: functional, organism-based; details: Human immunodeficiency virus 1, isolate HI96-90; how it was run: as §1
[36] = tested on: Human immunodeficiency virus 1; experiment: Antiviral activity against HIV-1 SF-2 infected in human H9 cells assessed as appearance of distorted core structured viral particles by TEM assay; format: functional
[37] = tested on: Human immunodeficiency virus 1; experiment: Antiviral activity against reverse transcriptase and protease inhibitor-resistant HIV-1 isolate HI90-317 harboring reverse transcriptase M41L, T215Y and protease M36I, […], A71T, I93L mutant gene infected in human PBMC; format: functional, organism-based; details: Human immunodeficiency virus 1, isolate HI90-317; how it was run: as §1

NC(=O)C(N)O (stereo not given)
EC50 [1]: 4.2 µM
inhibition [2]: Active
Activity (FM3A): Non-toxic
Activity [3]: 10%
EC50 [4]: 1 µM
inhibition [5]: Active
inhibition [6]: Active
EC50 (Vaccinia virus): 2000 µM
EC50 (Human alphaherpesvirus 2): 2000 µM
EC50 [7]: 24 µM
EC50 [8]: 5.5 µM
Activity [9]: 9%
Activity (CCRF-CEM): Non-toxic
Activity [10]: 33%
Activity (HeLa): Non-toxic
Activity (L1210): Non-toxic
EC50 [11]: 4.6 µM
EC50 [12]: 15 µM
Activity [13]: Non-toxic
EC50 [14]: 8 µM
EC50 [15]: 24 µM
Activity [16]: 11%
Activity [17]: 8%
EC50 [18]: 34 µM
inhibition [19]: Active
Activity [20]: 19%
Activity [21]: 6%
EC50 [22]: 2000 µM
Activity [23]: 4%
EC50 [24]: 7.6 µM
EC50 [25]: 16 µM
Activity (H9): Non-toxic
EC50 [26]: 16 µM
EC50 [27]: 1 µM
Activity (PBMC [28]): inactive
EC50 [29]: 14 µM
Activity (PBMC [30]): Non-toxic
EC50 [31]: 33 µM
inhibition [32]: Active
EC50 [33]: 33 µM
EC50 (Human respirovirus 3): 2000 µM
Activity (PBMC [34]): inactive
EC50 [35]: 8.6 µM
Activity [36]: 62%
EC50 [37]: 20 µM
